Bioassay records deposited in PubChem by several laboratories.
This excerpt belongs to a sample that is enriched for hits.
Lmaj promast = inhibitors of Leishmania major promastigote growth; 9% of 200,000 active; inhibition, % at 10 µM; Leishmania major promastigotes, resazurin fluorescence viability; AID 1063; in the data active = inhibition above about 50%;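 note: promastigotes grown with compound for 44 hours at 28 °C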
S1P3 antag = antagonists of human S1P3 receptor. 0.27% of 170,000 active. Q99500. CHO S1P3 NFAT-BLA reporter, FRET fluorescence, antagonist mode. inhibition, % at 4.98 µM. AID 485;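 active = inhibition above the plate cutoff, the mean inhibition of test wells on that plate plus 3 SD, cut at about 28% in these data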;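 note: cells challenged with S1P at its EC80 of 0.8 µM; blue over green emission ratio from cleaved BLA substrate after 4 h stimulation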
Mdm2 ligase inh = inhibitors of human Mdm2 E3 ubiquitin ligase; 0.11% of 210,000 active; signal enhancement, % at 5 µM; cell-based MDM2 ubiquitination luciferase reporter, 2 h; 0 = plate control, 100 = twice control, blank-subtracted; AID 1230;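 active = signal enhancement of 30% or more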;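 note: luminescence tracks abundance of the self-degrading MDM2-luciferase fusion protein; higher signal means inhibition of MDM2 E3 ligase activity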
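Assay system: stable mammalian line carrying autodegrading MDM2–luciferase fusion reporter; amount: 2000 cells seeded into each well; buffer or medium: DMEM; benchmarks: plate control and blank wells; signal: luciferase luminescence; timing: 2 h compound exposure at 37 °C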
S1P4 agonist = agonists of human S1P4 receptor. S1P4-expressing cell line, agonist reporter assay. AID 1509. 0.35% of 220,000 active. O95977. activation, % at 4.98 µM; in the data active = activation above about 11%
Target sequence (O95977 whole entry, looked up): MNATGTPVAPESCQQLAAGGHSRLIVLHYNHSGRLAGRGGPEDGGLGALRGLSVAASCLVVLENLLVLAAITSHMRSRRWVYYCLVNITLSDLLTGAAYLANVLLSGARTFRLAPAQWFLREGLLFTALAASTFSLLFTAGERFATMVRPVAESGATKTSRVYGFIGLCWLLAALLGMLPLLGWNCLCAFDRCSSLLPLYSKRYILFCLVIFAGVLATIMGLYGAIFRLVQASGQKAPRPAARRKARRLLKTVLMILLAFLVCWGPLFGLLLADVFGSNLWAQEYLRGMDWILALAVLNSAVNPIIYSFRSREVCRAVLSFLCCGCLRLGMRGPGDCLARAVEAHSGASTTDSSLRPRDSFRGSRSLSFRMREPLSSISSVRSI
S1P4 antagonist = blocks the human S1P4 receptor. 0.26% of 220,000 active. O95977. S1P4-expressing cells, antagonist mode, reporter read-out. inhibition, % at 4.98 µM; in the data active = inhibition above about 29%
Hits are given with their value.

For CCOC(=O)C1CCCN(C2CCN(Cc3nc(-c4ccccc4)no3)CC2)C1 (stereo unspecified) the results were Lmaj promast 73, S1P3 antag inactive, Mdm2 ligase inh inactive, S1P4 agonist inactive and S1P4 antagonist inactive.
CCOC(=O)c1ccc(NC(=O)CN(Cc2ccc(Cl)cc2)S(C)(=O)=O)cc1 was read as Lmaj promast 100, Mdm2 ligase inh inactive, S1P4 agonist inactive and S1P4 antagonist inactive.
Screening CC(C)(C)S(=O)(=O)/C(C#N)=N/Nc1ccc(Cl)cc1 returned Lmaj promast inactive, S1P3 antag inactive, Mdm2 ligase inh inactive, S1P4 agonist inactive and S1P4 antagonist inactive.
Screening O=[N+]([O-])c1ccc(OCCN2CCCCCC2)cc1 returned Lmaj promast inactive, S1P3 antag inactive, Mdm2 ligase inh inactive, S1P4 agonist inactive and S1P4 antagonist inactive.
For O=C(CS(=O)(=O)c1c[nH]c2ccccc12)N1CCCCCC1 the results were Lmaj promast inactive, S1P3 antag inactive, Mdm2 ligase inh inactive, S1P4 agonist inactive and S1P4 antagonist inactive.
`Cc1ccc(C2=C(c3ccc([N+](=O)[O-])cc3)C(=O)OC2)cc1C` gave Lmaj promast inactive, S1P3 antag inactive, Mdm2 ligase inh inactive, S1P4 agonist inactive and S1P4 antagonist inactive.
For CC1=C(C)/C(=N\OS(=O)(=O)c2ccc(C)cc2)C=CC1=O the results were Lmaj promast 100, S1P3 antag inactive, Mdm2 ligase inh inactive, S1P4 agonist inactive and S1P4 antagonist 43.
`COCCN(C(=O)CSc1nncn1-c1ccccc1)c1c(N)n(Cc2ccccc2)c(=O)[nH]c1=O` gave Lmaj promast 53.5, S1P3 antag inactive, Mdm2 ligase inh inactive, S1P4 agonist inactive and S1P4 antagonist inactive.
`CCCCn1c(-c2sccc2C)n[nH]c1=S` gave Lmaj promast inactive, S1P3 antag inactive, Mdm2 ligase inh inactive, S1P4 agonist inactive and S1P4 antagonist inactive.
`Fc1ccc(CNC(=S)Nc2ccc(OC(F)F)cc2)cc1` gave Lmaj promast 62.8, S1P3 antag inactive, Mdm2 ligase inh inactive, S1P4 agonist inactive and S1P4 antagonist inactive.
CS(=O)(=O)N1CCCC(C(=O)NCCN2CCC(Cc3ccccc3)CC2)C1 (stereo unspecified) was read as Lmaj promast 89, S1P3 antag inactive, Mdm2 ligase inh inactive, S1P4 agonist inactive and S1P4 antagonist inactive.
Screening O=C(Nc1ccc(C(=O)N2CCOCC2)cc1)c1cccc([N+](=O)[O-])c1 returned Lmaj promast inactive, S1P3 antag inactive, Mdm2 ligase inh inactive, S1P4 agonist inactive and S1P4 antagonist inactive.
`COCCn1cnc2c1c(=O)n(CC(=O)Nc1cc(C)on1)c(=O)n2Cc1ccccc1` gave Lmaj promast inactive, Mdm2 ligase inh inactive, S1P4 agonist inactive and S1P4 antagonist inactive.
For N#Cc1ccccc1/C=N/Nc1nc(-c2ccccc2)c2cc(Cl)ccc2n1 the results were Lmaj promast inactive, Mdm2 ligase inh inactive, S1P4 agonist inactive and S1P4 antagonist inactive.
Screening Cc1cc(C)cc(NS(=O)(=O)c2ccc(NC(=S)NC(=O)c3cccs3)cc2)c1 returned Lmaj promast 96, S1P3 antag inactive, Mdm2 ligase inh inactive, S1P4 agonist inactive and S1P4 antagonist inactive.
`O=C(NCCN1CCOCC1)N1c2ccccc2Sc2ccccc21` gave Lmaj promast inactive, Mdm2 ligase inh inactive, S1P4 agonist inactive and S1P4 antagonist inactive.
Cc1ccc(C(=O)N2CCN(c3ncnc4c3cnn4-c3ccccc3)CC2)cc1 was read as Lmaj promast 53.0, S1P4 agonist inactive and S1P4 antagonist inactive.
For COc1ccccc1N1CCN(C(c2cc3cc(C)ccc3[nH]c2=O)c2nnnn2C2CCCC2)CC1 (stereo unspecified) the results were Lmaj promast 54.5, S1P3 antag inactive, Mdm2 ligase inh inactive, S1P4 agonist inactive and S1P4 antagonist inactive.
COc1ccc(NC(=S)N2CCN(C/C=C/c3ccccc3)CC2)c(OC)c1 was read as Lmaj promast inactive, S1P3 antag inactive, Mdm2 ligase inh inactive, S1P4 agonist inactive and S1P4 antagonist inactive.
O=C1c2cccc3cccc(c23)C(=O)N1CCc1ccccc1 was read as Lmaj promast inactive, S1P3 antag inactive, Mdm2 ligase inh inactive, S1P4 agonist inactive and S1P4 antagonist inactive.
Screening Cc1nn(Cc2ccc(F)cc2)c(C)c1NC(=O)CCCn1nc([N+](=O)[O-])cc1C returned Lmaj promast inactive, S1P3 antag inactive, Mdm2 ligase inh inactive, S1P4 agonist inactive and S1P4 antagonist inactive.
Screening Fc1ccc(CN(Cc2ccccc2)C(c2cccs2)c2nnnn2C2CCCCC2)cc1 (stereo unspecified) returned Lmaj promast inactive, Mdm2 ligase inh inactive, S1P4 agonist inactive and S1P4 antagonist inactive.
Screening Cc1cc2nc(-c3ccc(SCc4ccccn4)nc3)[nH]c2cc1C returned Lmaj promast 64.4, S1P3 antag inactive, Mdm2 ligase inh inactive, S1P4 agonist inactive and S1P4 antagonist inactive.
COc1ccc(CN(Cc2cccnc2)S(=O)(=O)c2ccc(-n3cnnn3)c(C)c2)cc1OC was read as Lmaj promast 86.6, S1P3 antag inactive, Mdm2 ligase inh inactive, S1P4 agonist inactive and S1P4 antagonist inactive.
Screening CC(C)(C)C(=O)/C=c1\[nH]c(=O)/c(=C\c2ccc(C#N)cc2)s1 returned Lmaj promast 60, S1P3 antag inactive, Mdm2 ligase inh inactive, S1P4 agonist inactive and S1P4 antagonist inactive.
Screening Cn1c(=O)[nH]c(=O)c2c1nc(N1CCNCC1)n2Cc1cccc2ccccc12 returned Lmaj promast 82.7, S1P3 antag inactive, Mdm2 ligase inh inactive, S1P4 agonist inactive and S1P4 antagonist inactive.
`Cc1ccc(NC(=S)NCC2CCN(C(C)c3ccccc3)C2)cc1` (stereo unspecified) gave Lmaj promast 78, S1P3 antag inactive, Mdm2 ligase inh inactive, S1P4 agonist inactive and S1P4 antagonist inactive.
`CCC(c1nnc(SCC(=O)Nc2nnc(-c3ccccc3)o2)n1Cc1ccccc1)N(C)C` (stereo unspecified) gave Lmaj promast inactive, S1P3 antag inactive, Mdm2 ligase inh inactive, S1P4 agonist inactive and S1P4 antagonist inactive.
O=C1Nc2ccccc2/C1=C/c1cccnc1 was read as Lmaj promast 78, S1P3 antag inactive, Mdm2 ligase inh inactive, S1P4 agonist inactive and S1P4 antagonist inactive.
COc1cc(CN2CCNC(=O)C2CC(=O)N(C)Cc2cccnc2)cc(OC)c1 (stereo unspecified) was read as Lmaj promast inactive, S1P3 antag inactive, Mdm2 ligase inh inactive, S1P4 agonist inactive and S1P4 antagonist inactive.
`Oc1c(N=NC(=S)Nc2ccccc2F)c2ccccc2n1Cc1ccccc1F` gave Lmaj promast 95.7, S1P3 antag inactive, Mdm2 ligase inh inactive, S1P4 agonist inactive and S1P4 antagonist inactive.
Screening O=C(c1n[nH]c2ccccc12)N1CCN(S(=O)(=O)c2ccc3ccccc3c2)CC1 returned Lmaj promast 55, S1P3 antag inactive, Mdm2 ligase inh inactive, S1P4 agonist inactive and S1P4 antagonist inactive.
Screening COc1ccccc1CN1CCN(Cc2nc(Cc3ccccc3)no2)CC1 returned Lmaj promast inactive, S1P3 antag inactive, Mdm2 ligase inh inactive, S1P4 agonist inactive and S1P4 antagonist inactive.
Screening O=C1N(Cc2cccc(Cl)c2)C[C@@H]2C[C@@H](c3ccc4nonc4c3)N3CCC[C@@]123 returned Lmaj promast 60, S1P3 antag inactive, Mdm2 ligase inh inactive, S1P4 agonist inactive and S1P4 antagonist inactive.
Screening O=C(Nc1ccc(F)cc1)N1CCN(C/C=C/c2ccccc2)CC1 returned Lmaj promast inactive, S1P3 antag inactive, Mdm2 ligase inh inactive, S1P4 agonist inactive and S1P4 antagonist inactive.
For Cc1oc(/C=N/NC(=O)CC2(C)OCCO2)cc1Br the results were Lmaj promast inactive, S1P3 antag inactive, Mdm2 ligase inh inactive, S1P4 agonist inactive and S1P4 antagonist inactive.
